Experimental data pooled from the literature.
Target: Serine/threonine-protein kinase PAK 1 (PAK1, Homo sapiens, UniProt Q13153)

Compound | assay | conditions | remaining binding
CO[C@@H](C)c1c(Nc2ccc([C@@H](N(C)C(=O)C3CCS(=O)(=O)CC3)C(F)(F)F)cc2)cnc2cc(Cl)nn12 | cell-free assay, competition with immobilised ligand | 1 µM | 83%
O=C(c1ccc(Nc2ncc(Cl)c(-c3ccc(Cl)s3)n2)cc1)N1CCC(N2CCCC2)CC1 | binding, competition with immobilised ligand | 1 µM | 68%
CN(C)C(=O)Cn1cc(-c2nc([C@@](C)(c3ccc(-c4cnc(N)nc4)cc3)C3CC3)no2)cn1 | cell-free assay, competition with immobilised ligand | 1 µM | 100%
O=C(NCCCN1CCOCC1)c1ccc(Nc2nccc(-c3cc4ccccc4s3)n2)cc1 | binding, competition with immobilised ligand | 1 µM | 84%
c1cnn2ncc(-c3ccnc(N4CCC45COC5)n3)c2c1 | binding | 1 µM | 90%
COc1cnc(Nc2cccc(S(N)(=O)=O)c2)nc1N1CCN(c2ccccc2)C(=O)C1 | binding, competition with immobilised ligand | 1 µM | 100%
C[C@H](c1ccnc(Nc2nc3ccc(-c4cc(N(C)C)ncn4)cc3[nH]2)c1)N1CCN(C(=O)CC(F)(F)F)CC1 | cell-free assay, competition with immobilised ligand | 0.1 µM | 77%
N[C@@H]1CCN(c2nccc(-c3cnn4ncccc34)n2)C1 | binding | 1 µM | 100%
NS(=O)(=O)c1cc(NC(=O)Cc2ccccc2)ccc1Oc1cccc(Cl)c1 | cell-free assay, competition with immobilised ligand | 1 µM | 88%
CN(CCCC(F)(F)F)c1nccc(-c2cnn3ncccc23)n1 | binding | 1 µM | 98%
CO[C@H]1CC[C@H](CNc2ccc(S(=O)(=O)NC(=O)c3ccc(N4CCN(CC5=C(c6ccc(Cl)cc6)CC(C)(C)CC5)CC4)cc3Oc3cnc4[nH]ccc4c3)cc2[N+](=O)[O-])CC1 | cell-free assay, competition with immobilised ligand | 1 µM | 78%
C[C@@H]1CCN(c2nccc(-c3cnn4ncccc34)n2)C1 | binding | 1 µM | 100%
CC(C)(C)c1ccc(-c2nc(CBr)nn2-c2cccc(O)c2)cc1 | cell-free assay, competition with immobilised ligand | 10 µM | 98%
Cc1cnc(Nc2ccc(C(=O)N3CCC(N4CCCC4)CC3)cc2)nc1-c1cc2ccccc2s1 | binding, competition with immobilised ligand | 1 µM | 98%
O=C(NCC1CCOCC1)c1n[nH]cc1NC(=O)c1c(F)cccc1F | binding, competition with immobilised ligand | 1 µM | 100%
CN(C)c1nccc(-c2cnc3ncccn23)n1 | binding | 1 µM | 91%
FC(F)(F)c1ccc2c(c1)nc(-c1cccnc1)n2C1CC1 | cell-free assay, competition with immobilised ligand | 1 µM | 100%
Cc1cnn2ncc(-c3ccnc(N(C)C)n3)c2c1 | binding | 1 µM | 71%
CN(C)C(=O)Cn1cc(-c2nc(C3(c4ccc(-c5cnc(N)nc5)cc4)CC3)no2)cn1 | cell-free assay, competition with immobilised ligand | 1 µM | 100%
CCN1CCN(Cc2ccc(C(=O)Nc3ccc(C)c(Oc4ccc5c(c4)CC(=O)N5)c3)cc2C(F)(F)F)CC1 | binding, competition with immobilised ligand | 1 µM | 100%
Nc1ncc2c(n1)-c1c([nH]c3ccc(C#CC4CC4)cc13)CCCC2 | binding, competition with immobilised ligand | 1 µM | 83%
CC1CCCN1c1nccc(-c2cnn3ncccc23)n1 (centres unmarked) | binding | 1 µM | 100%
C[C@@H]1CN(c2ccc3ncc(-c4ccc5[nH]nc(C6CC6)c5c4)n3n2)C[C@H](C)O1 | binding, competition with immobilised ligand | 0.5 µM | 98%
